Reference: ChEMBL document CHEMBL1641418, “Discovery of isoindoline and tetrahydroisoquinoline derivatives as potent, selective PPARδ agonists” (Bioorg Med Chem Lett, 2011)

Key:
[1] = target: T1, Peroxisome proliferator-activated receptor delta (Homo sapiens, UniProt Q03181); experiment: Agonist activity at Gal4-fused human PPARdelta […] binding domain expressed in HEK293 cells by luciferase reporter gene assay; assay type: cell-based
T1 sequence (Q03181 whole entry): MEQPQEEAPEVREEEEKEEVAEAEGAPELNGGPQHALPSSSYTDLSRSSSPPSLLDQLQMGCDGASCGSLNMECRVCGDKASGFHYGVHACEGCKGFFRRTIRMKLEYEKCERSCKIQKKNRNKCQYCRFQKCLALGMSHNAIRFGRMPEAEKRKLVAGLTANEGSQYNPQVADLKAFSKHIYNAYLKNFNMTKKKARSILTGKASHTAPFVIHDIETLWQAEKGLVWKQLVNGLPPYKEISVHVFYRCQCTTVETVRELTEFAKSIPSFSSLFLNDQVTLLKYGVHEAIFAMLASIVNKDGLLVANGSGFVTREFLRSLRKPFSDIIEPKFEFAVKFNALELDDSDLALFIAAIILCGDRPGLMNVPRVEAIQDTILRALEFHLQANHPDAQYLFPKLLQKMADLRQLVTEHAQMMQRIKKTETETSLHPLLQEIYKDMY

[2] = Lipophilicity, log D of the compound; assay type: physicochemical; conditions: octanol/water
[3] = target: T2, Peroxisome proliferator-activated receptor alpha (Homo sapiens, UniProt Q07869); experiment: Agonist activity at Gal4-fused human PPARalpha […] binding domain expressed in HEK293 cells by luciferase reporter gene assay; assay type: cell-based
T2 sequence (Q07869 whole entry): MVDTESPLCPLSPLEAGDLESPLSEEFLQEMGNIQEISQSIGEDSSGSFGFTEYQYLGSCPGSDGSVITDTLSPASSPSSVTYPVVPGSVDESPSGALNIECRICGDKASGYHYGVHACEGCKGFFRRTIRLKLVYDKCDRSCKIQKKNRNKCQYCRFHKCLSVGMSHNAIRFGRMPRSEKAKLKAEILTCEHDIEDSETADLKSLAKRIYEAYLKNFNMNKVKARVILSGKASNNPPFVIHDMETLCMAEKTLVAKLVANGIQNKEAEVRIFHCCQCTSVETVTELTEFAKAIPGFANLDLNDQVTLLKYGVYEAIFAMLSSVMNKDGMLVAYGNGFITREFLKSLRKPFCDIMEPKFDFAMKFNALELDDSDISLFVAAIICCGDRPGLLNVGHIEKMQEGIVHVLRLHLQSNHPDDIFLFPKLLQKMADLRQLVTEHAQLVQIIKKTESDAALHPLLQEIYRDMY

[4] = target: T1, Peroxisome proliferator-activated receptor delta; experiment: Induction of PPARdelta-mediated PDK4 mRNA upregulation in human myoblast after 24 hrs
Method in brief: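 Myoblasts isolated from human vastus lateralis skeletal muscle by enzymatic digestion, then differentiated into myotubes for 7 days in 2% horse serum. Myotubes were exposed to compound for 24 h, and fold induction of PDK4 mRNA was measured. EC50 was taken from the dose–response curve, with GW501516 run as the reference agonist.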

[5] = target: T3, Peroxisome proliferator-activated receptor gamma (Homo sapiens, UniProt P37231); experiment: Agonist activity at Gal4-fused human PPARgamma […] binding domain expressed in HEK293 cells by luciferase reporter gene assay; assay type: cell-based
T3 sequence (P37231 whole entry): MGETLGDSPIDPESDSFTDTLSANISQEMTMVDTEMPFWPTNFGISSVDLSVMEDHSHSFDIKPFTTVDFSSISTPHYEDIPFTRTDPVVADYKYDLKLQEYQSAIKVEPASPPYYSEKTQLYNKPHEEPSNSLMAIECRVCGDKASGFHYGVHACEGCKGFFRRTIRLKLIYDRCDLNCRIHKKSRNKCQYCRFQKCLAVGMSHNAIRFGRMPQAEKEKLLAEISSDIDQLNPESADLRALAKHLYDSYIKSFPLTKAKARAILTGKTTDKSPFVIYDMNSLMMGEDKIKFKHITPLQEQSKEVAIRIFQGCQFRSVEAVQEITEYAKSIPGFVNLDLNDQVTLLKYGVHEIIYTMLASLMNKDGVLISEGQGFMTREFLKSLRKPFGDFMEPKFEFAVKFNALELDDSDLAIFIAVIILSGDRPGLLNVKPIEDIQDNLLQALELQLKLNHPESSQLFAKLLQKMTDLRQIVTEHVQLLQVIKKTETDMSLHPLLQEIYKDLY

SMILES	EC50 [1]	logD [2]	EC50 [3]	EC50 [4]	EC50 [5]
Cc1cc(CN2CCCC2C(=O)Nc2ccc(Cl)cc2Cl)ccc1OCC(=O)O (stereo not given)	1.6 µM				
Cc1cc(CN2CCC(C(=O)Nc3ccc(Cl)cc3Cl)C2)ccc1OCC(=O)O (stereo not given)	1 µM				
Cc1cc(CN2Cc3ccccc3C2C(=O)Nc2cc(Cl)ccc2Cl)ccc1OCC(=O)O (stereo not given)	0.32 µM				
Cc1cc(CN2Cc3ccccc3C2C(=O)Nc2ccc(Cl)cc2)ccc1OCC(=O)O (stereo not given)	2.5 µM				
Cc1cc(CN2Cc3ccccc3C2C(=O)Nc2ccccc2)ccc1OCC(=O)O (stereo not given)	> 60 µM				
Cc1cc(CN2Cc3ccccc3C2C(=O)O)ccc1OCC(=O)O (stereo not given)	> 20 µM				
Cc1cc(CN2Cc3ccccc3C[C@H]2C(=O)Nc2ccc(Cl)cc2Cl)ccc1OCC(=O)O	0.005 µM	2.4	2.5 µM	0.015 µM	> 20 µM
Cc1cc(CN2Cc3ccccc3C[C@@H]2C(=O)Nc2ccc(Cl)cc2Cl)ccc1OCC(=O)O	0.0005 µM		1.25 µM		0.8 µM
Cc1cc(CN2Cc3ccccc3C2C(=O)Nc2ccc(Cl)cc2Cl)ccc1OCC(=O)O (racemic)	0.025 µM	2.6	> 30 µM		> 30 µM
Cc1cc(CN2CCc3ccccc3C2C(=O)Nc2ccc(Cl)cc2Cl)ccc1OCC(=O)O (racemic)	0.01 µM	2.6	6.3 µM	0.07 µM	2.7 µM
Cc1cc(CN2Cc3ncccc3CC2C(=O)Nc2ccc(Cl)cc2Cl)ccc1OCC(=O)O (racemic)	0.5 µM				
Cc1cc(CN2Cc3cccnc3CC2C(=O)Nc2ccc(Cl)cc2Cl)ccc1OCC(=O)O (racemic)	2 µM				
